In ChEMBL document CHEMBL2424587, “Antiproliferative activity of abietane diterpenoids against human tumor cells” (J Nat Prod, 2013) one finds Activity and IC50 data, which are given here for 3 molecules.

Each structure is given as a SMILES string. The source made the active and inactive calls. The rule behind the calls is not given here.

Assay [1] concerns HL-60. The assay can be described thus: Induction of apoptosis in human HL60 cells assessed as accumulation at sub-G1 phase at 3 uM after 24 hrs by AnnexinV-FITC/propidium iodide staining-based flow cytometry (reference value: 4%).
In assay [2] the test system is HL-60. The assay can be described thus: Induction of intracellular ROS generation in human HL60 cells at 3 uM after 15 mins to 4 hrs by flow cytometry. Format: functional, cell-based. Summed up:
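HL-60 cells given 3 μM diterpene for the indicated times, then loaded with H2-DCF-DA. Fluorescence of oxidized H2DCF was measured by flow cytometry. Three independent experiments.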

In assay [3] the test system is HL-60. Briefly: Induction of apoptosis in human HL60 cells after 24 hrs by flow cytometry in presence of JNK/SAPK inhibitor SP600125. The class given is functional, cell-based.
For assay [4], the system named is HL-60. The assay can be described thus: Induction of apoptosis in human HL60 cells after 24 hrs by flow cytometry in presence of MEK1 inhibitor PD98059. The class given is functional, cell-based.
Assay [5] deals with HL-60. Briefly: Cytotoxicity against human HL60 cells overexpressing Bcl-XL protein after 72 hrs by MTT assay. Conditions: HL-60, 72 h. Format: functional, cell-based.
The test system of assay [6] is HL-60. Briefly: Induction of apoptosis in human HL60 cells after 24 hrs by flow cytometry in presence of MEK2 inhibitor U0126. The class given is functional, cell-based.
The subject of assay [7] is U-937. The assay can be described thus: Cytotoxicity against human U937 cells after 72 hrs by MTT assay. The class given is functional, cell-based. Conditions: U-937, 72 h. Summed up: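 MTT assay: 1 × 10^4 exponentially growing cells per well incubated 72 h over a range of compound concentrations; MTT 0.5 mg/mL for 4 h at 37 °C, then 10% SDS in 0.05 M HCl overnight at room temperature in the dark; absorbance at 570 nm. Leukemia and SK-MEL-1 lines grown in RPMI 1640, MCF-7 in DMEM, both with 10% heat-inactivated FBS. IC50 given as mean ± SEM of 3–5 independent experiments, each in triplicate.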

Assay [8] deals with HL-60. The assay can be described thus: Induction of apoptosis in human HL60 cells assessed as reduction in mitochondrial membrane potential at 3 uM after 24 hrs by JC-1 staining-based flow cytometry. Format: functional, cell-based. Put shortly:
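ΔΨm in HL-60 cells after 24 h at 3 μM assessed by JC-1 fluorescence on flow cytometry; two separate experiments, each in triplicate.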

The test system of assay [9] is HL-60. Briefly: Cell cycle arrest in human HL60 cells assessed as accumulation at Sub-G1 phase at 3 uM after 24 hrs by […]propidium iodide staining-based flow cytometry (reference value: 4%). The class given is functional.
Assay [10] deals with HL-60. Briefly: Induction of apoptosis in human HL60 cells assessed as procaspase-3 cleavage at 3 uM after 24 hrs by immunoblotting analysis. Format: functional, cell-based. Put shortly:
(§1)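 HL-60 cells treated 24 h with 3 μM; immunoblots of lysates probed with antibodies that recognize both pro-caspases and cleaved caspases, and for PARP.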

Assay [11] concerns HL-60. The assay can be described thus: Induction of apoptosis in human HL60 cells assessed as decrease in Bax level by Western blotting analysis. Format: functional, cell-based. Put shortly: (§2)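 HL-60 cells incubated with the diterpene; whole-cell lysates probed by Western blot for Bcl-2 family proteins, with β-actin as loading control.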
Assay [12] has as its system HL-60. Briefly: Induction of apoptosis in human HL60 cells after 24 hrs by flow cytometry in presence of p38 MAPK inhibitor SB203580 (reference value: 15.1 +/- 3.8%). The class given is functional.
The test system of assay [13] is HL-60. Briefly: Induction of ROS-mediated cell death in human HL60 cells at 3 uM after 15 mins to 4 hrs by flow cytometry in presence of NAC. Format: functional, cell-based.
The test system of assay [14] is HL-60. The assay can be described thus: Induction of apoptosis in human HL60 cells assessed as decrease in Bcl-2 level by Western blotting analysis. The class given is functional, cell-based. Summed up:
as §2

The subject of assay [15] is HL-60. The assay can be described thus: Induction of apoptosis in human HL60 cells assessed as abundant vacuoles at 3 uM after 24 hrs by transmission electron microscopy. The class given is functional, cell-based. Put shortly: (§3)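 HL-60 cells incubated 24 h with 3 μM compound and examined by transmission electron microscopy for ultrastructural changes.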
The subject of assay [16] is HL-60. The assay can be described thus: Induction of apoptosis in human HL60 cells assessed as dense perinuclear condensation at 3 uM after 24 hrs by transmission electron microscopy. Format: functional, cell-based. Summed up: as §3
The subject of assay [17] is HL-60. Briefly: Cell cycle arrest in human HL60 cells assessed as accumulation at G2-M phase at 3 uM after 24 hrs by […]propidium iodide staining-based flow cytometry (reference value: 4%). The class given is functional.
The test system of assay [18] is HL-60. Briefly: Cell cycle arrest in human HL60 cells assessed as accumulation at G1 phase at 3 uM after 24 hrs by […]propidium iodide staining-based flow cytometry (reference value: 43%). Format: functional.
Assay [19] relates to HL-60. The assay can be described thus: Induction of apoptosis in human HL60 cells assessed as procaspase-7 cleavage at 3 uM after 24 hrs by immunoblotting analysis. Format: functional, cell-based. Summed up: as §1
Assay [20] concerns HL-60. Briefly: Induction of apoptosis in human HL60 cells assessed as fragmented and/or condensed nuclei at 3 uM after 24 hrs by transmission electron microscopy. The class given is functional, cell-based. Put shortly:
as §3

Regarding `COc1ccc(C(=O)OC2=C(C(C)C)C(=O)C3=C(C2=O)[C@@]2(C)CCCC(C)(C)[C@@H]2[C@H](O)[C@H]3OC(C)=O)cc1`, the figures for the Activity in [1] and in assay [9] were 8% and 28%, respectively. In assay [2], the result was inactive. Also, the result in assay [3], in assay [4], in [6], in assay [8] and in assay [10] was Active. In addition, the half-maximal inhibitory concentration (IC50) in assay [5] came out at 2.9 µM; in [7] it was 1.4 µM.

For `CC(=O)O[C@H]1C2=C(C(=O)C(OC(=O)c3ccc(Cl)cc3)=C(C(C)C)C2=O)[C@@]2(C)CCCC(C)(C)[C@@H]2[C@@H]1O`, the results for the Activity in [1] and in assay [9] were 9% and 32%, respectively. In addition, the outcome in assay [11], in assay [12], in assay [14], in assay [8] and in assay [10] was Active. Further, the IC50 in assay [5] turned out to be 2.2 µM; in assay [7] it was 1.1 µM. Besides, the outcome in assay [13] was inactive.

Consider `CC(=O)O[C@H]1C2=C(C(=O)C(OC(=O)c3ccccc3)=C(C(C)C)C2=O)[C@@]2(C)CCCC(C)(C)[C@@H]2[C@@H]1OC(=O)c1ccccc1`, for which the result in assay [15], in assay [16], in assay [3], in assay [12], in assay [4] and in assay [6] was Active. Besides, the outcome in assay [19], in [20], in assay [8] and in assay [10] was Active. Moreover, the Activity is on record as 16% in [17], 30% in assay [18] and 40% in assay [9]. The IC50 in assay [5] was 1.1 µM; in assay [7], 1.8 µM. Besides, the result in assay [13] was inactive.
